Active and inactive are the calls of the source. The rule behind the calls is not given here.
What was measured:
MCF7 = experiment: Antiproliferative activity against human MCF7 cells after 48 hrs by MTT assay; format: functional, cell-based; settings: MCF7, 48 h
Procedure, shortened: (§1)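 Cells seeded at 3000–5000 per well in DMEM with 10% FBS and preincubated 24 h at 37 °C. Cell numbers were titrated so controls stay in exponential growth, then 48 h drug exposure. MTT added for 4 h, formazan pelleted by centrifugation and dissolved in DMSO, OD read at 490 nm. IC50 calculated from inhibition ratios, mean of three separate experiments in triplicate.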

HCT-116 [1] = experiment: Inhibition of PI3K in human HCT116 cells assessed as reduction of AKT phosphorylation at Ser473 at 10 uM after 1 hr by Western blot analysis; format: cell-based
Procedure, shortened: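 HCT-116 cells seeded at 1 × 10⁶ per well in DMEM with 10% FBS and grown 16 h at 37 °C. Treated 1 h at 37 °C at […] or with DMSO. Cells washed in ice-cold PBS, lysed, and clarified at 12,000 rpm for 20 min at 4 °C. Protein quantified by BCA, run on SDS-PAGE, transferred to nitrocellulose, and probed for AKT and p-Ser473 AKT.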

[2] = Antiproliferative activity against human U87MG cells after 48 hrs by MTT assay; format: functional, cell-based, U-87MG ATCC; settings: U-87 MG; procedure, shortened: as §1
HCT-116 [3] = experiment: Antiproliferative activity against human HCT116 cells after 48 hrs by MTT assay; format: functional, cell-based; settings: HCT-116, 48 h; procedure, shortened: as §1
Mus musculus [4] = experiment: Toxicity in mouse S180 cells xenografted mouse assessed as mortality at 20 mg/kg, po; format: organism-based, CCRF S-180; set-up: dose 20 mg/kg, route oral; settings: in vivo
Mus musculus [5] = experiment: Toxicity in mouse S180 cells xenografted mouse assessed as change on body weight at 5 mg/kg, po qd for 10 days; format: organism-based, CCRF S-180; set-up: dose 5 mg/kg, route oral; settings: in vivo, 240 h
Procedure, shortened: (§2)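 S-180 tumor-bearing mice (6 per group) dosed orally once daily for 10 days at 1 or 5 mg/kg in DMSO/PEG400/5% glucose (10:60:30), with a vehicle solvent group. Body weights recorded daily. Animals sacrificed on Day 11.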

CCRF S-180 [6] = experiment: Antitumor activity against mouse S180 cells xenografted in mouse assessed as inhibition of tumor growth at 5 mg/kg, po qd for 10 days relative to control; format: functional; settings: CCRF S-180, 240 h
Procedure, shortened: (§3)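 Mice bearing sarcoma S-180 randomized into three groups of 6. Compound in DMSO/PEG400/5% glucose (10:60:30) given orally once daily for 10 days at 1 or 5 mg/kg. The solvent group received the same volume of vehicle. Mice sacrificed on Day 11, tumors weighed, and tumor-weight inhibitory ratio calculated versus the solvent group.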

CCRF S-180 [7] = experiment: Antitumor activity against mouse S180 cells xenografted in mouse assessed as inhibition of tumor growth at 1 mg/kg, po qd for 10 days relative to control; format: functional; settings: CCRF S-180, 240 h; procedure, shortened: as §3
Mus musculus [8] = experiment: Toxicity in mouse S180 cells xenografted mouse assessed as change on body weight at 1 mg/kg, po qd for 10 days; format: organism-based, CCRF S-180; set-up: dose 1 mg/kg, route oral; settings: in vivo, 240 h; procedure, shortened: as §2

Row | IC50 (MCF7) [nM] | IC50 (HCT-116 [3]) [nM] | Structure (SMILES) | inhibition (HCT-116 [1]) | IC50 [2] [nM] | Activity (Mus musculus [4]) | Activity (Mus musculus [5]) [%] | inhibition in vivo at 5 mg/kg (CCRF S-180 [6]) [%] | inhibition in vivo at 1 mg/kg (CCRF S-180 [7]) [%] | Activity (Mus musculus [8])
1 | 2010 | 740 | COc1ncc(-c2ccc3nc(NC(C)=O)nn3c2)cc1NS(=O)(=O)c1ccc(Cl)cc1 | – | 2090 | – | – | – | – | –
2 | 1240 | 1330 | COc1ncc(-c2ccn3nc(NC(C)=O)nc3c2)cc1NS(=O)(=O)c1ccc(Cl)cc1 | – | 2120 | – | – | – | – | –
3 | 12600 | 8640 | COc1ncc(-c2ccc3nc(NCC(=O)O)nn3c2)cc1NS(=O)(=O)c1ccc(F)cc1 | – | 9810 | – | – | – | – | –
4 | 1550 | 3400 | COc1ncc(-c2ccc3nc(N)nn3c2)cc1NS(=O)(=O)c1ccc(C)cc1 | – | 2510 | – | – | – | – | –
5 | 1930 | 2970 | COc1ncc(-c2ccc3nc(N)nn3c2)cc1NS(=O)(=O)c1ccc(F)cc1 | – | 3950 | – | – | – | – | –
6 | 1820 | 2500 | COc1ncc(-c2ccc3nc(N)nn3c2)cc1NS(=O)(=O)c1ccc(Cl)cc1 | – | 3110 | – | – | – | – | –
7 | 810 | 600 | COc1ncc(-c2ccc3nc(NC(C)=O)nn3c2)cc1NS(=O)(=O)c1ccc(C)cc1 | – | 1600 | – | – | – | – | –
8 | 2410 | 4610 | COCCNc1nc2ccc(-c3cnc(OC)c(NS(=O)(=O)c4ccc(F)cc4)c3)cn2n1 | – | 6390 | – | – | – | – | –
9 | 8400 | 6100 | COc1ncc(-c2ccc3nc(NCC(N)=O)nn3c2)cc1NS(=O)(=O)c1ccc(F)cc1 | – | 5800 | – | – | – | – | –

More lines, now with the values behind:

Row | Structure (SMILES) | IC50 (MCF7) [nM] | IC50 (HCT-116 [3]) [nM] | inhibition (HCT-116 [1]) | IC50 [2] [nM] | Activity (Mus musculus [4]) | Activity (Mus musculus [5]) [%] | inhibition in vivo at 5 mg/kg (CCRF S-180 [6]) [%] | inhibition in vivo at 1 mg/kg (CCRF S-180 [7]) [%] | Activity (Mus musculus [8])
10 | CC(=O)Nc1nc2ccc(-c3cnc(Cl)c(NS(=O)(=O)c4ccc(F)cc4)c3)cc2s1 | 230 | – | Active | – | – | – | – | – | –
11 | COc1ncc(-c2ccn3nc(NC(C)=O)nc3c2)cc1NS(=O)(=O)c1ccc(F)cc1 | 1730 | 1320 | – | 2410 | – | – | – | – | –
12 | COc1ncc(-c2ccc3nc(NC(C)=O)nn3c2)cc1NS(=O)(=O)C1CC1 | 1640 | 2220 | – | 3730 | – | – | – | – | –
13 | COc1ncc(-c2ccn3nc(N)nc3c2)cc1NS(=O)(=O)c1ccc(F)cc1 | 920 | 820 | Active | 1770 | Toxic | – | – | – | –
14 | Cn1c(=O)n(-c2ccc(C(C)(C)C#N)cc2)c2c3cc(-c4cnc5ccccc5c4)ccc3ncc21 [DACTOLISIB] | 730 | 1160 | – | 1320 | – | – | – | – | –
15 | COc1ncc(-c2ccc3nc(NC(C)=O)nn3c2)cc1NS(=O)(=O)c1ccc(F)cc1F | 870 | 740 | – | 2000 | – | – | – | – | –
16 | CCOCCNc1nc2ccc(-c3cnc(OC)c(NS(=O)(=O)c4ccc(F)cc4)c3)cn2n1 | 1350 | 9350 | – | 8150 | – | – | – | – | –
17 | COc1ncc(-c2ccn3nc(NC(C)=O)nc3c2)cc1NS(=O)(=O)c1ccc(C)cc1 | 1360 | 1380 | – | 2030 | – | – | – | – | –
18 | COc1ncc(-c2ccc3nc(NC(=O)C4CC4)nn3c2)cc1NS(=O)(=O)c1ccc(F)cc1 | 2590 | 1740 | – | 4850 | – | – | – | – | –
19 | CNC(=O)CNc1nc2ccc(-c3cnc(OC)c(NS(=O)(=O)c4ccc(F)cc4)c3)cn2n1 | 2540 | 4910 | – | 7290 | – | – | – | – | –
20 | O=C(Nc1nc2ccc(-c3cnc(Cl)c(NS(=O)(=O)c4ccc(F)cc4)c3)cn2n1)C1CC1 | > 60000 | 9980 | – | 11000 | – | – | – | – | –
21 | COc1ncc(-c2ccc3nc(NC(C)=O)nn3c2)cc1NS(=O)(=O)c1ccc(F)cc1 | 840 | 850 | Active | 1820 | Non-toxic | < 90 | 75.8 | 20 | Non-toxic
22 | CCOC(=O)CNc1nc2ccc(-c3cnc(OC)c(NS(=O)(=O)c4ccc(F)cc4)c3)cn2n1 | 4410 | 4370 | – | 7940 | – | – | – | – | –
23 | CC(=O)Nc1nc2ccc(-c3cnc(Cl)c(NS(=O)(=O)c4ccc(C)cc4)c3)cn2n1 | 3250 | 2650 | – | 3760 | – | – | – | – | –
24 | CC(=O)Nc1nc2ccc(-c3cnc(Cl)c(NS(=O)(=O)c4ccc(F)cc4)c3)cn2n1 | 19800 | 9230 | – | 6950 | – | – | – | – | –
